Screening data (PubChem)
Diaph inh CS: diaphorase inhibition or chemical oxidation counter-screen | diaphorase resazurin-to-resorufin fluorescence, NADH, 16 min; bacterial (C. kluyveri) enzyme, not human | inhibition, % at 20 µM | 190,000 compounds, 0.69% hits;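 active = primary screen inhibition at 20 µM above a set limit, cut at about 50% in these data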;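 note: plate controls were DMSO with full reaction for no effect and wells lacking NADH for full effect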
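Benchmarks: positive control wells lacking NADH, neutral wells with DMSO only. System: bacterial diaphorase enzyme (C. kluyveri). Input: 0.14 U/mL diaphorase, enzyme working solution. Detection: resorufin fluorescence, excitation 544 nm, emission 590 nm. Times: 16-min room-temperature incubation before reading.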
Lmaj promast: inhibitors of Leishmania major promastigote growth; 200,000 compounds, 9% hits; inhibition, % at 10 µM; Leishmania major promastigotes, resazurin fluorescence viability;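 note: promastigotes grown with compound for 44 hours at 28 °C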
Diaph act CS: activates diaphorase or chemically reduces, flagging diaphorase assay artifacts; activation factor at 20 µM; Diaphorase/resazurin coupled assay, resorufin fluorescence, 16 min; stronger effect = higher value; 1 = vehicle wells, 0 = NADH-free wells; AID 1229; 190,000 compounds, 0.005% hits;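 active = diaphorase activity raised at least twofold by the compound at 20 µM; inactive = activation factor below 2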
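Test system: Clostridium kluyveri diaphorase, purified enzyme; input: enzyme 0.07 U/mL final; buffer or medium: 50 mM HEPES pH 7.4 with 4.542 mM MgCl2, 0.005% Tween 20; also added: 0.114 mM NADH and 0.1 mM resazurin, final amounts; schedule: 16 min enzyme reaction, ambient temperature; technique: fluorescence of resorufin, 544 nm excitation, 590 nm emission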
WT yeast gro inh: growth inhibition of WT yeast, mitochondrial fusion screen | inhibition, % at 10 µM | mitochondrial fusion phenotypic screen, WT strain | 190,000 compounds, 2.1% hits; in the data active = inhibition above about 58%; tested in S. cerevisiae
G6PDH counter: L. mesenteroides G6PDH inhibition counter-screen; 200,000 compounds, 0.12% hits; Purified L. mesenteroides G6PDH, diaphorase/resazurin coupled fluorescence, 45 min; inhibition, % at 5 µM
Starred values were filed as active, the others as inactive; x = no result given; ! = not active in a repeat. Only some compounds are listed: those with a hit (about 11% of all), similar ones and a draw of the others. Cut-off read from the data, not from the text of the source, unless noted: active = inhibition above about 50%; inactive = the rest.

SMILES | Diaph inh CS | Lmaj promast | Diaph act CS | WT yeast gro inh | G6PDH counter
COc1ccc2c(C=Nc3c(C)n(C)n(-c4ccccc4)c3=O)c(O)n(Cc3ccco3)c(=O)c2c1 | 19 | 76*! | 0.8 | 6 | 2
O=C(NCc1ccco1)c1nn2c(C(F)(F)F)cc(-c3cccs3)nc2c1Br | 15 | 100* | 0.8 | -9 | 1
COc1ccc(Cn2nnnc2C(c2cccs2)N2CCN(c3ccccc3)CC2)cc1 (centres undefined) | -10 | 10 | 1.1 | 4 | 11
CCCSc1nc(C)c2cc(C)cc(C)c2n1 | 18 | -1 | 0.8 | 54 | 12
CC(C)Oc1ccc(/C(O)=C2/C(=O)C(=O)N(CCN(C)C)C2c2ccco2)cc1 (centres undefined) | 12 | 89* | 0.9 | 3 | 4
CCCCC(c1nnnn1CC1CCCO1)N1CCN(c2cccc(C)c2C)CC1 (centres undefined) | 10 | 56* | 0.9 | 7 | -4
CCOC(=O)c1cc2c(ccn2C)n1CC(=O)N(Cc1ccccc1)c1ccc(F)cc1 | 18 | 98* | 0.8 | 15 | -7
Cc1ccc(S(=O)(=O)N2CCN(S(=O)(=O)N(C)C)CC2)c(C)c1 | 5 | -3 | 0.9 | -7 | -1
COc1cc(/C=C/C(=O)Nc2nnc(CC(C)(C)C)s2)cc(OC)c1OC | 3 | 4 | 1 | -10 | 10
O=C(c1ccc(Cl)cc1[N+](=O)[O-])N(Cc1ccccc1)Cc1ccccc1 | 17 | 10 | 0.8 | 61* | -10
O=[N+]([O-])c1ccccc1OCCCN1CCOCC1 | 2 | 42 | 1 | 9 | 7
Cc1cc2c(N=O)c(NO)ccc2[nH]1 | 22 | 83* | 0.8 | -4 | 48
CCCCOC(=O)CCN1C(=O)/C(=C2\SC(=S)N(CCC(=O)OCCCC)C2=O)SC1=S | 11 | 66* | 0.9 | 2 | -10
Cc1cc([N+](=O)[O-])ccc1NC(=O)Nc1ccc(F)cc1F | 15 | 67* | 0.8 | 47 | -2
COC(=O)c1ccc(C(=O)N2CCCC(CNC(=O)c3ccccc3Cl)C2)cc1 (centres undefined) | 1 | -3 | 1 | -13 | 0
CCC1CCCCN1C(=O)CSc1nc2ccsc2c(=O)n1Cc1ccccc1 (centres undefined) | 30 | 58* | 0.7 | 22 | 2
Cc1ccc(NC(=O)CS(=O)CC(=O)NC2CCN(Cc3ccccc3)CC2)c(C)c1 (centres undefined) | 6 | -4 | 0.9 | 10 | -1
CN(C)S(=O)(=O)c1cccc(C(=O)Nc2ccccc2[N+](=O)[O-])c1 | 6 | 4 | 0.9 | 4 | -3
CCOc1ccc2nc(NC(=O)C3CCN(c4cnccn4)CC3)sc2c1 | 27 | 70* | 0.7 | 19 | 0
CCn1ncc(C2=NOC(C(=O)NCc3ccc(Cl)cc3)C2)c1C (centres undefined) | 10 | 17 | 0.9 | 12 | 7
CCCCCOc1ccc(CN2CCOCC2)cc1Cl | 13 | 86* | 0.9 | 42 | 6
CC(C)OC(=O)CSc1nc2c(c(C3CC=CCC3)c1C#N)CCC2 (centres undefined) | 12 | 11 | 0.9 | 8 | 4
S=C(NCCc1ccccc1)NC1CC1 | 11 | -10 | 0.9 | 0 | 9
Cc1ccc(-c2cc(C(=O)OCn3nnc4ccccc4c3=O)c3ccccc3n2)cc1 | 22 | 16 | 0.8 | 0 | 9
CN1CCN(C(=O)C2CCN(c3ncc(C(F)(F)F)cc3Cl)CC2)CC1 | 12 | 6 | 0.9 | 4 | 3
SMILES | Diaph inh CS | Lmaj promast | Diaph act CS | WT yeast gro inh | G6PDH counter
COc1cccc(CN2CCN(Cc3ccc(O)cc3)CC2CCO)c1 (centres undefined) | x | 69* | x | -7 | 9
COc1ccc(CN=Cc2[nH]c3ccc(Br)c(Cl)c3c2O)cc1 | 19 | 99* | 0.8 | 51 | -50
O=C(CCCSc1nc2ccccc2[nH]1)N1CCN(c2ccc([N+](=O)[O-])cc2)CC1 | 22 | 7 | 0.8 | -14 | 2
O=c1c2ccccc2nc2n1C(CSc1ccc(Br)cc1)CN2 (centres undefined) | -2 | 3 | 1 | 7 | 6
COc1cc(/C=C2\SC(=S)N(CCC(=O)Nc3ccccc3)C2=O)cc(OC)c1OC | 9 | 9 | 0.9 | -6 | 16
CC1(C)NC(=O)N(CCCOc2ccccc2Br)C1=O | 3 | -2 | 1 | -48 | 1
CC(NC(=O)COC(=O)Cc1ccc(-c2ccccc2)cc1)c1ccccc1 (centres undefined) | 16 | -2 | 0.8 | -3 | 3
CC(C)(C)NC(=O)CSc1nc2ccccc2n1-c1ccccc1 | 19 | 15 | 0.8 | 16 | 14
Cc1cc(NCCCN(C)C)n2nc(-c3cccs3)cc2n1 | -12 | 77* | 1.1 | 0 | 5
COc1cnc(-c2ccccn2)nc1Sc1c(Cl)cccc1Cl | 8 | 47 | 0.9 | 42 | 7
Cc1ccc(-n2ncc(Br)c(Br)c2=O)cc1 | 14 | 100* | 0.9 | 46 | 7
CN(CCCC(=O)Nc1ccncc1)S(=O)(=O)c1ccc(Cl)cc1 | -12 | 86* | 1.1 | 12 | 10
Cc1c(NC2(C#N)CCCC2)c(=O)n(-c2ccccc2)n1C | 20 | 0 | 0.8 | -5 | 8
CCCCN1CNC(=S)N(c2ccc(C(=O)OCC)cc2)C1 | 1 | -7 | 1 | -5 | 4
Oc1ccc(C=NC2CCCCC2)c(O)c1 | 27 | -2 | 0.7 | 14 | 18
O=[N+]([O-])c1cc(S(=O)(=O)Nc2ccccc2)ccc1N1CCN(c2ccccc2)CC1 | 19 | 88* | 0.8 | 33 | -22
COc1ccc(C)cc1N(C(=O)COc1cccc(F)c1)c1nc2ccccc2s1 | 15 | 41 | 0.9 | 36 | -3
Cc1cccc(-n2cnc(C(=O)NC3CCCCCC3)c2)n1 | 8 | 14 | 0.9 | -9 | 7
CN1/C(=C\C(=O)C[n+]2ccc3ccccc3c2)C(C)(C)c2ccccc21 | 3 | 100* | 1 | 7 | 1
CCOC(=O)c1cc(=O)n(-c2ccc(Cl)cc2C)[nH]1 | 11 | 55* | 0.9 | -8 | 0
CC(=O)NCCCC(=O)NN1C(=S)N(Cc2ccccc2)C(=O)C1CC(=O)Nc1cccc(C)c1 (centres undefined) | 14 | -11 | 0.9 | -14 | 4
O=c1[nH]cnc2scc(-c3ccccc3)c12 | 13 | -3 | 0.9 | -5 | 4
CCCN1C2=C(C(=O)CC(C)(C)C2)C(c2ccc(F)cc2)C2=C1c1ccccc1C2=O (centres undefined) | 23 | 72* | 0.8 | -4 | 9
COc1ccc2oc(=O)c(-c3csc(Nc4cccc(O)c4)n3)cc2c1 | 23 | 99* | 0.8 | 74* | 2
Cc1ccc(-n2cc(CN(C)Cc3nccn3C)c(-c3ccc(F)cc3)n2)cc1 | 11 | 80* | 0.9 | 76* | 12
O=C(Oc1ccc(-c2nnco2)cc1)N(c1ccccc1)c1ccccc1 | 13 | 6 | 0.9 | 58* | -14
Cc1ccc(S(=O)(=O)N[C@@H](Cc2ccccc2)C(=O)CCl)cc1 | 15 | -6 | 0.8 | 45 | 13
